Reference: ChEMBL document CHEMBL1123704, “Synthesis of D-oxa tricyclic partial ergolines as dopamine agonists” (1987)

Legend:
Type in all cases: functional
[1] = test system: Rattus norvegicus; assay: Ability to induce contralateral rotational behavior in unilateral 6-hydroxydopamine nigrostriatal-lesioned rats and percent of rats turning was determined at intraperitoneal dosage of 1.0 mg/kg
Method in brief: (§1)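 Rats given unilateral 6-hydroxydopamine nigrostriatal lesions, then test compound ip. Contralateral rotation was scored as percent of rats turning and as turns in the first 15 min after turning began. Groups of 6–10 rats.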

[2] = test system: Rattus norvegicus; assay: Ability to lower the serum prolactin levels in comparison with that of pergolide was determined for the drug-treated rats at ip dose of 0.05 mg/kg; conditions: route intraperitoneal
Method in brief: (§2)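 Reserpinized male rats, test compound ip. Serum prolactin (ng/mL) was measured in control and treated groups, and the treated value was expressed as percent change from control. Means ± standard error for 10 rats, with significance versus control prolactin given as p.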

[3] = test system: Rattus norvegicus; assay: Ability to lower the serum prolactin levels in comparison with that of pergolide was determined for the drug-treated rats at ip dose of 0.5 mg/kg; conditions: route intraperitoneal; method in brief: as §2
[4] = test system: Rattus norvegicus; assay: Ability to lower the serum prolactin levels in comparison with that of pergolide was determined for the drug-treated rats at ip dose of 5.0 mg/kg; conditions: route intraperitoneal; method in brief: as §2
[5] = test system: Rattus norvegicus; assay: Ability to induce contralateral rotational behavior in unilateral 6-hydroxydopamine nigrostriatal-lesioned rats and percent of rats turning was determined at intraperitoneal dosage of 0.1 mg/kg; method in brief: as §1
[6] = test system: Rattus norvegicus; assay: Ability to lower the serum prolactin levels in comparison with that of pergolide expressed as percent inhibition change at ip dose of 0.05 mg/kg; conditions: route intraperitoneal; method in brief: as §2
[7] = test system: Rattus norvegicus; assay: Ability to lower the serum prolactin levels in comparison with that of pergolide expressed as percent inhibition change at ip dose of 0.5 mg/kg; conditions: route intraperitoneal; method in brief: as §2
[8] = test system: Rattus norvegicus; assay: Ability to lower the serum prolactin levels in comparison with that of pergolide expressed as percent inhibition change at ip dose of 5.0 mg/kg; conditions: route intraperitoneal; method in brief: as §2
[9] = test system: Rattus norvegicus; assay: Ability to induce contralateral rotational behavior in unilateral 6-hydroxydopamine nigrostriatal-lesioned rats and no. of turns was determined after 15 minutes of start at intraperitoneal dosage of 0.1 mg/kg; method in brief: as §1
[10] = test system: Rattus norvegicus; assay: Ability to induce contralateral rotational behavior in unilateral 6-hydroxydopamine nigrostriatal-lesioned rats and no. of turns was determined after 15 minutes of start at intraperitoneal dosage of 1.0 mg/kg; method in brief: as §1
[11] = test system: Rattus norvegicus; assay: Ability to lower the serum prolactin levels in comparison with that of pergolide was determined for the control rats at ip dose of 0.005 mg/kg; conditions: route intraperitoneal; method in brief: as §2
[12] = test system: Rattus norvegicus; assay: Ability to lower the serum prolactin levels in comparison with that of pergolide was determined for the control rats at ip dose of 0.05 mg/kg; conditions: route intraperitoneal; method in brief: as §2
[13] = test system: Rattus norvegicus; assay: Ability to lower the serum prolactin levels in comparison with that of pergolide was determined for the drug-treated rats at ip dose of 0.005 mg/kg; conditions: route intraperitoneal; method in brief: as §2
[14] = test system: Rattus norvegicus; assay: Ability to lower the serum prolactin levels in comparison with that of pergolide expressed as percent inhibition change at ip dose of 0.005 mg/kg; conditions: route intraperitoneal; method in brief: as §2
[15] = test system: Rattus norvegicus; assay: Ability to lower the serum prolactin levels in comparison with that of pergolide was determined for the control rats at ip dose of 0.01 mg/kg; conditions: route intraperitoneal; method in brief: as §2
[16] = test system: Rattus norvegicus; assay: Ability to lower the serum prolactin levels in comparison with that of pergolide was determined for the drug-treated rats at ip dose of 0.01 mg/kg; conditions: route intraperitoneal; method in brief: as §2
[17] = test system: Rattus norvegicus; assay: Ability to lower the serum prolactin levels in comparison with that of pergolide expressed as percent inhibition change at ip dose of 0.01 mg/kg; conditions: route intraperitoneal; method in brief: as §2
[18] = test system: Rattus norvegicus; assay: Ability to lower the serum prolactin levels in comparison with that of pergolide was determined for the control rats at ip dose of 0.1 mg/kg; conditions: route intraperitoneal; method in brief: as §2
[19] = test system: Rattus norvegicus; assay: Ability to lower the serum prolactin levels in comparison with that of pergolide was determined for the control rats at ip dose of 0.5 mg/kg; conditions: route intraperitoneal; method in brief: as §2
[20] = test system: Rattus norvegicus; assay: Ability to lower the serum prolactin levels in comparison with that of pergolide was determined for the drug-treated rats at ip dose of 0.1 mg/kg; conditions: route intraperitoneal; method in brief: as §2
[21] = test system: Rattus norvegicus; assay: Ability to lower the serum prolactin levels in comparison with that of pergolide expressed as percent inhibition change at ip dose of 0.1 mg/kg; conditions: route intraperitoneal; method in brief: as §2

Row | Compound | Of rats turning [1] [%] | Prolactin treatment [2] [ng/mL] | Prolactin treatment [3] [ng/mL] | Of rats turning [5] [%] | Change [6] [%] | Change [7] [%] | Prolactin control [11] [ng/mL] | Prolactin control [12] [ng/mL] | Prolactin treatment [13] [ng/mL] | Change [14] [%] | Turns [9] | Turns [10] | Prolactin control [15] [ng/mL] | Rats turning [1] [%] | Prolactin treatment [16] [ng/mL] | Change [17] [%] | also measured
1 | CCCN1CCC[C@@H]2Cc3n[nH]cc3C[C@H]21 [QUINPIROLE] | 100 | 12.3 | 7.7 | 75 | -61 | -76 | – | – | – | – | – | – | – | – | – | – | Prolactin treatment [4]: 2.7 ng/mL; Change [8]: -91%; Turns/1st [9]: 67; Turns/1st [10]: 85
2 | CCCN1C[C@H](CSC)C[C@@H]2c3cccc4[nH]cc(c34)C[C@H]21 [PERGOLIDE] | 100 | 1.6 | – | 83 | -95 | – | 37.7 | 30.4 | 3.5 | -91 | 81 | 93 | – | – | – | – | –
3 | CCCN1CCO[C@@H]2Cc3nc(N)sc3C[C@H]21 | – | 20.2 | – | – | -51 | – | – | 41.5 | – | – | – | 95 | 40.6 | 80 | 48.9 | -20 | –
4 | CCCN1CCO[C@@H]2Cc3n[nH]cc3C[C@H]21 | – | 27 | 3.6 | – | -41 | -92 | – | 45.5 | – | – | 35 | 52 | 58 | 100 | 62 | 7 | Prolactin control [18]: 46.8 ng/mL; Prolactin control [19]: 46.8 ng/mL; Prolactin treatment [20]: 30.2 ng/mL; Rats turning [5]: 60%; Change [21]: -35%
5 | CCCN1CCO[C@@H]2Cc3nc(N)ncc3C[C@H]21 | – | 13.8 | – | – | -70 | – | 40.6 | 45.4 | 41.2 | 1 | – | 33 | 52 | 80 | 33.7 | -31 | –
